Measured values gathered from unrelated publications.
Protocols differ between the studies behind these lines.
Target: Mitogen-activated protein kinase 10 (MAPK10, Homo sapiens, UniProt P53779)

Cn1cncc1[C@](O)(COc1ccc(C#N)cc1-c1ccc(OC(F)(F)F)cc1)c1ccc(C#N)cc1  remaining binding (cell-free assay, competition with immobilised ligand; 1 µM): 70%
O=c1[nH]c2ccccc2n1C1CCN(Cc2ccc(-c3[nH]c4cc5ncnc5cc4nc3-c3ccccc3)cc2)CC1  remaining signal (cell-free assay; 0.5 µM): 96%
Nc1ncc(-c2nc(N3CCOCC3)nc(N3CCOCC3)n2)c(C(F)F)n1  remaining binding (binding, competition with immobilised ligand; 10 µM): 90%
CC(C)(C)c1cc(C=C(C#N)C#N)cc(Br)c1O  remaining activity (enzyme activity, inhibitor; 0.5 µM): 92.5%
COc1cc(Nc2ncc(F)c(Nc3ccc4c(n3)NC(=O)C(C)(C)O4)n2)cc(OC)c1OC  inhibition (binding, competition with immobilised ligand; 10 µM): 100%
COc1ncccc1-c1cnn2ccc(N3CCN(C(=O)OC(C)C)CC3)nc12  remaining binding (binding, competition with immobilised ligand; 1 µM): 100%
Cc1nn(C)cc1-c1nc2c(N3CCN(Cc4ccc(Cl)cc4)CC3)c(Cl)cnc2[nH]1  remaining binding (binding, competition with immobilised ligand; 1 µM): 100%
NC(=O)c1nc(Nc2ccccc2)sc1NC(=O)C1CCCCC1  remaining binding (cell-free assay, competition with immobilised ligand; 10 µM): 5.4%
Cn1cc(-c2cc(F)cc(N3CCn4c(cc5c4CCCC5)C3=O)c2CO)cc(Nc2ccc(N3CCN(C4COC4)CC3)cn2)c1=O  inhibition (enzyme activity, inhibitor; 0.1 µM): 5%
N#CC1(c2ccccn2)CCN(Cc2cc(C(=O)O)c(=O)n3ccccc23)CC1  remaining binding (cell-free assay, competition with immobilised ligand; 1 µM): 82%
